Data published in ChEMBL document CHEMBL3826928, “Incorporation of Phosphonate into Benzonaphthyridine Toll-like Receptor 7 Agonists for Adsorption to Aluminum Hydroxide” (J Med Chem, 2016).
Calls of active or inactive are those of the source. No cut-off for these calls is given here.

What was measured:
[1] = target: T1, Toll-like receptor 8 (Homo sapiens) (UniProt Q9NR97); assay: Agonist activity at human TLR8 expressed in HEK293 cells up to 30 uM incubated for 6 hrs by luciferase reporter gene assay relative to resiquimod; type: cell-based
T1 sequence (whole entry): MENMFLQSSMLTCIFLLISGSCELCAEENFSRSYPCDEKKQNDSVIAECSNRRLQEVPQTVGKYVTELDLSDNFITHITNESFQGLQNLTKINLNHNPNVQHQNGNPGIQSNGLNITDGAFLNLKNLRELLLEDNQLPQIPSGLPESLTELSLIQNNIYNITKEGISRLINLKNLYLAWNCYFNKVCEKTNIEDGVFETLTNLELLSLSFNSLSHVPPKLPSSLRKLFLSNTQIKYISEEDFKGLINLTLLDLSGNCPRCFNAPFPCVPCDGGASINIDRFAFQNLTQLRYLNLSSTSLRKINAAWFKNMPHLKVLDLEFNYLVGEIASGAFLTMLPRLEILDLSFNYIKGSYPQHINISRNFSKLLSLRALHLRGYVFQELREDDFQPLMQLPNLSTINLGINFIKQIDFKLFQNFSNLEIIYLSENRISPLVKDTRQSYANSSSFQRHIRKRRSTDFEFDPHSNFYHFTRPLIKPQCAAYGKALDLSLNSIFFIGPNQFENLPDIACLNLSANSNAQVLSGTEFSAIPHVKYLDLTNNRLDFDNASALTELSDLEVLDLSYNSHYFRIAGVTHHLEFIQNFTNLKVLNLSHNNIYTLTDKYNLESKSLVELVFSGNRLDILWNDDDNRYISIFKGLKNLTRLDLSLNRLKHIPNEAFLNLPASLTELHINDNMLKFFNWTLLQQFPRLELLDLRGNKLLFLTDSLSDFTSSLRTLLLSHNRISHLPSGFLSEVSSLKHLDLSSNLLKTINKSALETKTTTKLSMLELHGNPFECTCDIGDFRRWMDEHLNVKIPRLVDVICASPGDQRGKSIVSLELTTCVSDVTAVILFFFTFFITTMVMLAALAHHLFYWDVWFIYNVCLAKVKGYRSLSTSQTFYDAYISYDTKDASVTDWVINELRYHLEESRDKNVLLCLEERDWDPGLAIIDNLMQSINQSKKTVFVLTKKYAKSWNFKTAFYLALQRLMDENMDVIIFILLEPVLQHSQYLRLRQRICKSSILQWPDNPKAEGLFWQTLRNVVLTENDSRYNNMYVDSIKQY

Toll-like receptor 7 [2] = target: T2, Toll-like receptor 7 (Homo sapiens, UniProt Q9NYK1); assay: Agonist activity at TLR7 in human PBMC assessed as induction of IL-6 secretion in supernatant after 18 hrs
T2 sequence (Q9NYK1 whole entry): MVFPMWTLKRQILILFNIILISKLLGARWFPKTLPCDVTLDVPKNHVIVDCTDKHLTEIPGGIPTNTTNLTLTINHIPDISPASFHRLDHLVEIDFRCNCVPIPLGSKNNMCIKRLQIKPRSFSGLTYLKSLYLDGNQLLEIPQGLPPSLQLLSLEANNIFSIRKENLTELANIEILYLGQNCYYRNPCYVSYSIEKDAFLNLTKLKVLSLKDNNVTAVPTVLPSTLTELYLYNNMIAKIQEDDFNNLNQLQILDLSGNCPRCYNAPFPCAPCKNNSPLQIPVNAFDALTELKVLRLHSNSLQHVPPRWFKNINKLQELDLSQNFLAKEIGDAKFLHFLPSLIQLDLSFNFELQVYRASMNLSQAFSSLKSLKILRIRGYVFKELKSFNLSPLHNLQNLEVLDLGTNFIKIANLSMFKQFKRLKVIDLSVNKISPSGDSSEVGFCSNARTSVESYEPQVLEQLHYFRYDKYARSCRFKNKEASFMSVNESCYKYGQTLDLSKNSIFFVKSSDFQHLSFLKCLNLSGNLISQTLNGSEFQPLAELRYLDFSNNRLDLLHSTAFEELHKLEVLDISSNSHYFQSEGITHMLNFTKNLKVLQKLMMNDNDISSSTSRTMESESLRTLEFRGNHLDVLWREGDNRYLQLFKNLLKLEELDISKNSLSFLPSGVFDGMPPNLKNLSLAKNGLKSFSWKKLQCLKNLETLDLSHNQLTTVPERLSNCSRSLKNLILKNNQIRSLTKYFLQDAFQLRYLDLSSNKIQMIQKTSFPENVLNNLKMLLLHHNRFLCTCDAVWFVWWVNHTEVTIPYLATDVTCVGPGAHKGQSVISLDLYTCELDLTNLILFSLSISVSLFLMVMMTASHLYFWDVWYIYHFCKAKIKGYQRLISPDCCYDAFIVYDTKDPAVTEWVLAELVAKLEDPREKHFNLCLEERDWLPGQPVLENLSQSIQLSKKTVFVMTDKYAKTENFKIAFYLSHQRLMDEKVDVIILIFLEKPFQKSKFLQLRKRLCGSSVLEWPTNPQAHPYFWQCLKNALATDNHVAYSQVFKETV
Summary of the method: (§1)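 Isolated human PBMCs washed in PBS, resuspended in RPMI1640 with 10% heat-inactivated FBS, pyruvate, HEPES, at 1 × 10⁶ cells/mL. Compounds as in-situ sodium salts from 10 mM aqueous stocks, 3-fold 10-point dilutions from 30 μM.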

[3] = target: T3, Toll-like receptor 7 (Mus musculus) (UniProt P58681); assay: Agonist activity at TLR7 in Balb/c mouse splenocytes assessed as induction of IL-6 secretion in supernatant after 18 hrs relative to resiquimod; type: cell-based
T3 sequence (whole entry): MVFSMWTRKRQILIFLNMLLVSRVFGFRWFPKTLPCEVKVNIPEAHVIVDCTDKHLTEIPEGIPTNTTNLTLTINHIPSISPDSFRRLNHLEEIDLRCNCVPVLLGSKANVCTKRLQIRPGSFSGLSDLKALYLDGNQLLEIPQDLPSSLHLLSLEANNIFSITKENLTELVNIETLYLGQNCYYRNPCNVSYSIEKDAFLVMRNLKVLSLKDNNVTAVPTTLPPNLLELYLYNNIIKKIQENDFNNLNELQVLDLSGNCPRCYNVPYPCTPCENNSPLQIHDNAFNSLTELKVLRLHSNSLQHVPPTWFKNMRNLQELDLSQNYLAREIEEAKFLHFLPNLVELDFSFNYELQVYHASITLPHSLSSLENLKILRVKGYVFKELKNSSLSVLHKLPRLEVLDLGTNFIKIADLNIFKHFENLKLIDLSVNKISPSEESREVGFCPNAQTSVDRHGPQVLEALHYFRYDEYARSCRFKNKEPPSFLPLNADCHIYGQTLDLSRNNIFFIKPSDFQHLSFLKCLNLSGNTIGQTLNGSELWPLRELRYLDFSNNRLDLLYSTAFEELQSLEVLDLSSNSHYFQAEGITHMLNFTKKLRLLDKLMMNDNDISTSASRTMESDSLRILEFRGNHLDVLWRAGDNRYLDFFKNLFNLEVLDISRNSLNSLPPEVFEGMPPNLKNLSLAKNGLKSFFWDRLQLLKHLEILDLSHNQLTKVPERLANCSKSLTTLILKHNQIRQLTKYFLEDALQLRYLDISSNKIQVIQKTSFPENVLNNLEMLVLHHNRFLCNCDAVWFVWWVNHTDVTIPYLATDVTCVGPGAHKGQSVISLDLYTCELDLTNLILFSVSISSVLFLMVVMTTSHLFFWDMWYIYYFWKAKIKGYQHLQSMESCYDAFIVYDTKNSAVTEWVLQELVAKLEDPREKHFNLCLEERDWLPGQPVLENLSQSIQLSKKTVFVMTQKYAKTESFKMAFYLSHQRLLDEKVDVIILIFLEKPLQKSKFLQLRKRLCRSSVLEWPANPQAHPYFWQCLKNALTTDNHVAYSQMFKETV
Summary of the method: (§2)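 Spleens from female BALB/c mice (6−10 weeks), single-cell suspension, RBC lysis; 5 × 10⁵ splenocytes per well in RPMI 1640 with 10% FCS, 2-ME. Compounds as sodium salts (1 equiv NaOH) from 10 mM water stocks, 3-fold 10-point dilutions from 30 μM.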

Toll-like receptor 7 [4] = target: T4, Toll-like receptor 7 (Mus musculus, UniProt P58681); assay: Agonist activity at TLR7 in Balb/c mouse splenocytes assessed as induction of IL-6 secretion in supernatant after 18 hrs; type: cell-based; summary of the method: as §2
T4 sequence (P58681 whole entry): T3 sequence (whole entry)

Toll-like receptor 7 [5] = target: T2, Toll-like receptor 7; assay: Agonist activity at human TLR7 expressed in HEK293 cells incubated for 6 hrs by luciferase reporter gene assay; type: cell-based
Summary of the method: (§3)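 HEK293 stably carrying NF-κB-firefly luciferase reporter plus human TLR7 (best resiquimod-responding clone), maintained under puromycin/blasticidin. 25 000 cells per well in DMEM with 3% FCS.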

[6] = target: T5, Toll-like receptor 7 (Homo sapiens) (UniProt Q9NYK1); assay: Agonist activity at TLR7 in human PBMC assessed as induction of IL-6 secretion in supernatant after 18 hrs relative to resiquimod; type: cell-based; summary of the method: as §1
T5 sequence (whole entry): T2 sequence (Q9NYK1 whole entry)

[7] = target: T5, Toll-like receptor 7 (Homo sapiens); assay: Agonist activity at human TLR7 expressed in HEK293 cells incubated for 6 hrs by luciferase reporter gene assay relative to resiquimod; type: cell-based; summary of the method: as §3
[8] = target: T5, Toll-like receptor 7 (Homo sapiens); assay: Agonist activity at TLR7 in human PBMC assessed as IL-6 level in supernatant after 18 hrs; summary of the method: as §1
[9] = target: T3, Toll-like receptor 7 (Mus musculus); assay: Agonist activity at TLR7 in Balb/c mouse splenocytes assessed as IL-6 level in supernatant after 18 hrs; type: cell-based; summary of the method: as §2

EC50 (Toll-like receptor 7 [5]) [nM] | %max [6] | %max [7] [%] | Activity [8] [pg/mL] | Activity [9] [pg/mL] | EC50 (Toll-like receptor 7 [2]) | SMILES | Activity [1] [%] | EC50 (Toll-like receptor 7 [2]; read-out: EC50) [nM] | %max [3] [%] | EC50 (Toll-like receptor 7 [4]) [nM]
– | – | – | – | – | – | Cc1cc(OCCCP(=O)(O)O)ccc1CCc1cnc2c(N)nc3cc(CCC(=O)O)ccc3c2c1 | < 5 | 290 | 100 | 310
– | – | – | – | – | – | Cc1ccc2c(c1)nc(N)c1ncc(CCc3ccc(OCCCC(F)(F)P(=O)(O)O)cc3C)cc12 | < 5 | 1600 | 47 | 3200
– | – | – | – | – | – | COc1ccc(CCc2cnc3c(N)nc4cc(C(=O)C(F)(F)P(=O)(O)O)ccc4c3c2)c(C)c1 | < 5 | 7800 | 100 | 3400
– | – | – | – | – | – | COc1ccc(CCc2cnc3c(N)nc4cc(CCP(=O)(O)O)ccc4c3c2)c(C)c1 | < 5 | 400 | 124 | 130
3100 | 55% | 94 | – | – | – | Cc1ccc2c(c1)nc(N)c1ncc(CCc3ccc(OCCOCCOCCP(=O)(O)O)cc3C)cc12 | < 5 | 8200 | 83 | 3600
– | – | – | 12500 | 600 | – | CCOCc1nc2c(N)nc3ccccc3c2n1CC(C)(C)O | – | – | – | –
– | – | – | – | – | – | COc1ccc(CCc2cnc3c(N)nc4cc(/C=C(\F)P(=O)(O)O)ccc4c3c2)c(C)c1 | < 5 | 3400 | 220 | 570
5600 | inactive | 112 | – | – | Not Active | COc1ccc(CCc2cnc3c(N)nc4cc(C(=O)P(=O)(O)O)ccc4c3c2)c(C)c1 | < 5 | – | 117 | 14000

SMILES | EC50 (Toll-like receptor 7 [5]) [nM] | %max [6] | %max [7] [%] | Activity [8] [pg/mL] | Activity [9] [pg/mL] | EC50 (Toll-like receptor 7 [2]) | Activity [1] [%] | EC50 (Toll-like receptor 7 [2]; read-out: EC50) [nM] | %max [3] [%] | EC50 (Toll-like receptor 7 [4]) [nM]
COc1ccc(CCc2cnc3c(N)nc4cc(/C=C/P(=O)(O)O)ccc4c3c2)c(C)c1 | 150 | – | – | – | – | – | < 5 | 1700 | 81 | 2500
